According to paper PMC4805660 (Theranostics, 2016):
Structures can show the parent of a compound that is named as a salt.

How the values were obtained:
Assay type in all cases: in vivo, NMRI nu/nu mice
MPC-mCherry tumors [1] = assay: Renal; conditions: for DAred, reduction of renal dopamine excretion [14-28 days pci] / NEred, reduction of renal norepinephrine excretion [14-28 days pci] / NMNred, reduction of renal normetanephrine excretion [14-28 days pci]: doxorubicin 6.9 µmol/kg, AN-238 0.2 µmol/kg, [^177Lu]Lu-DOTATATE 80 MBq/animal, urine LC-MS/MS, compared to control, mean ± SEM
[2] = Body weight monitoring in treated mice; conditions: doxorubicin 6.9 µmol/kg, AN-238 0.2 µmol/kg, [^177Lu]Lu-DOTATATE 80 MBq/animal
How it was run: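 Mice carrying growing MPC-mCherry tumours (5 ± 3 mm diameter) were grouped by similar mean tumour volume and randomly assigned to control or therapy; treatment began 15 days pci. Test compounds in Infesol 15 given via tail vein at 0.3 mL/30 g body weight. Three independent experiments followed an identical protocol, with data pooled.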

MPC-mCherry tumors [3] = assay: ^177Lu activity in MPC-mCherry tumors after treatment, monitored by PLI; conditions: not decay-corrected, 80 MBq/animal
How it was run: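 Radioligand was made by heating [177Lu]LuCl3 (pH 5.2, NH4OAc) with 14 nmol peptide at 90 °C for 20 min, giving >97% HPLC radiochemical purity. 80 MBq (1.2 nmol)/mouse was given by tail vein in Infesol 15 from 15 days pci. Tumour ROIs were thresholded on mCherry/reference fluorescence (signal/background 2). PLI signal was expressed as effective and decay-corrected 177Lu activity.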

Compound	DAred, reduction of renal dopamine excretion [14-28 days pci] (MPC-mCherry tumors [1]) [%]	NEred, reduction of renal norepinephrine excretion [14-28 days pci] (MPC-mCherry tumors [1]) [%]	NMNred, reduction of renal normetanephrine excretion [14-28 days pci] (MPC-mCherry tumors [1]) [%]	body weight change after treatment [2]	half-life of effective ^177Lu activity in tumors (MPC-mCherry tumors [3]) [h]	fold more effective in reducing overall renal monoamine excretion compared to doxorubicin and AN-238 (MPC-mCherry tumors [1]; 14-28 days pci) [fold]
COc1cccc2c1C(=O)c1c(O)c3c(c(O)c1C2=O)C[C@@](O)(C(=O)CO)C[C@@H]3O[C@H]1C[C@H](N)[C@H](O)[C@H](C)O1 [doxorubicin, doxorubicin hydrochloride]	31.5 ± 11.3	74.8 ± 7.5	77.3 ± 5.1	tended to decrease immediately		
[^177Lu]Lu-DOTA-(Tyr^3)octreotate [[^177Lu]Lu-DOTATATE]	97.2 ± 0.9	99.6 ± 1.9	100 ± 0.7		48	2
